# Hits are enriched below; roughly 4.7% of the tested compounds scored in any of these assays.
# AHR act = activators of human aryl hydrocarbon receptor; P35869; AHR-responsive luciferase reporter cells, luminescence; activation, % at 5 µM; 320,000 tested, 2.5% active; AID 2796; in the data active means activation above about 47%;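 further: 0% = vehicle wells and 100% = reference agonist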
# FXN GAA850 act = activators of GAA850 frataxin (FXN) promoter. HEK293 lucGAA850 FXN promoter luciferase reporter, 24 h; percent of 10 µM SAHA response. 360,000 tested, 0.56% active. activation, % at 6 µM;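 active means activation above the average of all compounds screened plus 3 SD, cutoff fixed separately per campaign, cut at about 7.5% in these data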;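 further: 0% = DMSO wells and 100% = 10 µM SAHA wells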
# HTR2A ag = activates the mouse 5-HT2A serotonin receptor; CHO-K1 mHTR2A beta-arrestin complementation, luminescence; percent of 30 µM serotonin response; activation, % at 7.6 µM; 360,000 tested, 0.66% active; AID 624169;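 active means activation above a run cutoff, the mean activation of all tested compounds plus 3 SD, cut at about 14% in these data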;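 further: 0% = plate median of compound wells and 100% = 30 µM serotonin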
# MC4R ag barr = activates human MC4R beta-arrestin recruitment | U2OS MC4R beta-arrestin complementation, luminescence; percent of melanotan II response, DMSO zero | 360,000 tested, 0.98% active | activation, % at 8.9 µM | AID 540308;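 active means activation above a per-plate cutoff, the mean activation of sample wells on that plate plus 3 SD, cut at about 8% in these data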
# MC4R antagonist = human MC4R antagonism in cAMP assay; MC4R-expressing cells, MTII-stimulated cAMP, LANCE TR-FRET; inhibition, % at 6.5 µM; 360,000 tested, 0.48% active; AID 540295;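 active means inhibition above its plate's cutoff, the mean of tested wells on that plate plus 3 SD, cut at about 29% in these data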;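 further: 0% = Melanotan II alone and 100% = Melanotan II plus saturating MCL0020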
#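 material = U2OS cells stably expressing human melanocortin 4 receptor (MC4R) | also added = Melanotan II challenge | dosing = single nominal compound dose of 6.5 µM | detection = TR-FRET with Eu-cAMP and labeled anti-cAMP, 671 nm | replication = singlicate | timing = compound 30 min, challenge 1 h, detection 1 h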
# * marks the source's active call; other numbers are inactive results; x = no result given.
SMILES,AHR act,FXN GAA850 act,HTR2A ag,MC4R ag barr,MC4R antagonist
CCC(=O)N(c1nnc(SCC(=O)NN2C(=O)NC3(CCCCC3)C2=O)s1)C1CC1,2,0,3,-1,3
COc1ccc2nc(NC(=O)C3CCCN(S(=O)(=O)c4cccs4)C3)sc2c1 (stereo not given),71*,-1,-1,-1,1
COc1cccc(C(=O)Nc2ccncc2)c1,5,x,x,x,x
Cc1ccc(NNc2c(C)nc3ccccc3nc2=O)cc1,20,2,-1,1,-2
CC(C)(C)OC(=O)NCCCC[C@H](NC(=O)c1[nH]cnc1C(=O)Nc1ccc(CNC(=O)OC(C)(C)C)cc1)C(=O)OC(C)(C)C,18,x,x,x,x
COc1ccc(OC)c2sc(NC(=O)C3CC3)nc12,75*,-2,-1,0,7
Cn1nc(C(C)(C)C)cc1C(=O)N1CCCCC1c1cc(C(=O)Nc2ccccc2Cl)no1 (stereo not given),x,0,0,2,-9
CCCCC(=O)Nc1nn(CC(C)C)c2nc3ccccc3cc12,39,4,5,2,3
C/C(=N\NC(=O)c1ccccc1O)c1cccc(NC(=O)c2ccccc2)c1,53*,2,0,-1,13
COc1ccc(-c2cc(-c3ccc(Br)cc3)nc3ncnn23)cc1OC,54*,0,-2,7,1
CCc1nc2ccccc2c2nc3ccccc3n12,51*,1,-4,1,4
Cc1ccc(Sc2cnn(-c3ccccc3)c(=O)c2Cl)cc1,61*,0,4,4,21
CN(C)C(CNC(=O)c1cc(S(=O)(=O)N(C)c2ccc(F)cc2)ccc1Cl)c1cccs1 (stereo not given),x,-2,5,-1,3
COc1ccc(/C=N/n2cc(-c3ccccc3)nc2N)cc1,68*,-1,-1,1,-6
O=C(Nc1cccnc1)/C(N=Nc1cccnc1)=C(\O)c1ccccc1,61*,0,3,3,15
O=C(Nc1ccc(Cl)c(Cl)c1)Nc1nccs1,59*,2,5,-1,-25
O=C1Nc2ccc(C(F)(F)F)cc2N2CCCC12 (stereo not given),8,x,x,x,x
Cc1sc2ncnc(SCC(=O)Nc3ccc(S(=O)(=O)N4CCOCC4)cc3)c2c1C,3,1,-4,-2,8
O=[N+]([O-])c1cc(-c2ccc(C(=S)N3CCOCC3)o2)ccc1Cl,24,4,-3,-3,-4
O=C(C[n+]1cc(-c2ccc(Cl)cc2)n2c1CCC2)N1c2ccccc2Sc2ccccc21,4,1,0,-2,1
O=C(CN1CCC(C(O)(c2ccccc2)c2ccccc2)CC1)Nc1cc(Cl)ccc1Cl,0,-3,4,8,32*
S=C(NCc1ccccc1)N1CCN(C(=S)NCc2ccccc2)CC1,-1,0,-4,0,11
COc1ccc(-n2c(SCC(=O)N(C)c3ccccc3)nc3c([nH]c4ccccc43)c2=O)cc1OC,13,0,-1,0,8
CCN1C(=O)[C@H]2[C@@H](c3ccc(C(F)(F)F)cc3)N[C@]3(CCCN(Cc4ccco4)C3=O)[C@H]2C1=O,x,-2,4,-1,1
OC(c1ccc(F)c(F)c1)c1nc(-c2cccc(C(F)(F)F)c2)cs1 (stereo not given),x,3,1,2,4
SMILES,AHR act,FXN GAA850 act,HTR2A ag,MC4R ag barr,MC4R antagonist
CSc1ccc(C#N)cc1NC(=O)c1ccccc1,15,2,2,-1,13
Cc1ccc(NP(=O)(c2ccc(N(C)C)cc2NC(=O)c2cccs2)N2CCOCC2)cc1Cl (stereo not given),50*,0,2,3,15
Cn1nc(C(F)(F)F)cc1C(=O)Nc1ccc(Cl)cc1,69*,1,3,2,-4
CCc1nc(N)c(C#N)c(-c2ccco2)c1C,2,2,0,-3,-8
Cc1cccc(NC(=S)N=Nc2c(O)n(CN3CCOCC3)c3ccccc23)c1C,55*,-2,3,0,-5
S=c1[nH]c(-c2ccccc2)cn1/N=C/c1ccc(Br)cc1,54*,1,2,-2,14
COc1ccc(NC(=O)N(C)C[C@@H]2OCc3cnnn3CCCC(=O)N([C@@H](C)CO)C[C@H]2C)c(OC)c1,x,1,-4,0,4
C=CCNC1=C(Cl)C(=O)c2ccccc2C1=O,52*,6,2,2,-27
Cc1cc(-c2ccncc2)n2ncc(-c3ccccc3)c2n1,x,6,-6,-1,-13
Cc1cccc(C(=O)OCC(=O)c2c(N)n(CC(C)C)c(=O)n(C)c2=O)c1O,0,0,-1,4,6
O=C(NCc1cccnc1)c1ccc(COc2cccc3ccccc23)o1,78*,3,-3,-2,8
C[C@H](CO)N1C[C@H](C)[C@@H](CN(C)Cc2ccc(-c3ccccc3)cc2)OCc2cnnn2CCCC1=O,x,0,2,1,2
O=C(Nc1ccc2c(c1)OCO2)[C@@H]1[C@@H]2C(=O)N(C3CCCCC3)C(=O)[C@@H]2C2c3ccccc3C=CN21 (stereo not given in full),53*,x,x,x,x
Cc1cc(NC(=O)c2cccc(Br)c2)n[nH]1,73*,4,4,2,-3
Cc1ccc2nc(-c3ccccc3)cc(C(=O)N3CCN(S(=O)(=O)c4c(C)noc4C)CC3)c2c1,2,2,-4,1,10
COC(=O)C1CN(C(=O)C(C)Oc2ccccc2Cl)c2ccccc2O1 (stereo not given),10,-2,0,1,22
Oc1ccc(Nc2nc(-c3ccc4ccccc4c3)cs2)cc1,64*,5,4,1,13
CCN(C(=O)c1ccco1)c1nc(CC(=O)Nc2ccc(Cl)cc2)cs1,78*,4,3,1,2
C/C(=N\NC(=O)c1cc2c(s1)CCC(C)C2)c1ccncc1 (stereo not given),56*,7,-4,-2,2
O=Cc1cn(-c2ccccc2)nc1-c1ccncc1,60*,-2,-3,-1,9
COc1cc(C2N=C(c3ccccc3)NO2)cc(Br)c1O (stereo not given),65*,4,-1,-1,7
CN1CCc2c(sc(/N=C/c3c[nH]c4ccccc34)c2C#N)C1,48*,3,0,-2,-3
O=C1[C@H]2[C@@H](c3ccc(F)cc3)N3C(=O)N(c4cccc(Cl)c4)C(=O)[C@@]3(Cc3ccc(Cl)cc3)[C@H]2C(=O)N1C1CCCCC1,0,0,3,4,5
COc1cc(O)oc1C=Nc1ccc(C(F)(F)F)cc1,54*,1,1,1,-2
COc1ccc(OC)c2sc(NNC(=O)COc3ccccc3)nc12,79*,0,-2,-1,10
Cc1c(C(=O)N(C)C(C)c2ccccn2)oc2c(F)cccc12 (stereo not given),54*,2,-5,-5,1
COc1ccc(CN2CCC2(C)C(=O)Nc2ccc(OC)c(OC)c2)cc1 (stereo not given),x,1,-3,-1,9
FC(F)(F)c1ccc(-c2noc(CN3CCCN(C4CCCCC4)CC3)n2)cc1,8,2,-4,0,7
CC1=CC2=NC(=O)/C(=C\c3ccc(-c4cccc(Cl)c4)o3)C(=N)N2O1,70*,2,2,12*,-11
